Results taken from ChEMBL document CHEMBL1148976, “Hypoxia-inducible factor-1 activation by (-)-epicatechin gallate: potential adverse effects of cancer chemoprevention with high-dose green tea extracts” (J Nat Prod, 2004).
Calls of active or inactive are those of the source. The rule behind the calls is not given here.

Tests used:
T47D [1] = experiment: Induction of HIF1 activation in human T47D cells expressing pTK-HRE-luc gene under normoxic condition at 100 uM after 16 hrs by luciferase reporter assay relative to control; format: cell-based
In short: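 T47D cells transiently co-transfected by electroporation with pTK-HRE3-luc (50 μg mL−1) and pRL-TK (5 μg mL−1). Compound at 100 μM under normoxia (5% CO2:95% air, 37 °C) for 16 h. Dual luciferase read-out, firefly normalized to Renilla, expressed as fold over control. pGL3-Control transfected cells run as counter-check.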

[2] = biological target: Hypoxia inducible factors; HIF-1-alpha, HIF-2-alpha (Homo sapiens) (UniProt Q16665+Q99814); experiment: Inhibition of hypoxia-induced HIF1 activation in human T47D cells expressing pTK-HRE-luc gene at 100 uM by luciferase reporter assay; format: cell-based
In short: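 T47D cells co-transfected by electroporation with pTK-HRE3-luc and pRL-TK. Compound at 100 μM, then hypoxia (1% O2). Dual luciferase read-out, firefly normalized to Renilla. Value is % inhibition of hypoxic HIF-1 activation. pGL3-Control reporter cells used as specificity control.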

[3] = Aqueous stability of the compound; format: physicochemical; details: buffer
In short: (§1)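 Compound added at 100 μM final in serum-free DMEM/F12 with Pen/Strep to medium with 5% FBS, with or without T47D cells, 30 min, then hypoxia (1% O2) 16 h. Other samples: cell-free medium with or without antibiotics. Conditioned medium extracted; normal-phase TLC on silica gel G with UV254 indicator, UV254 quenching read-out. Extraction control: compound mixed with medium immediately before extraction.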

[4] = Chemical stability in DMEM/F12 medium in presence of fetal calf serum; format: physicochemical; details: cattle; in short: as §1
[5] = biological target: Hypoxia-inducible factor 1-alpha (Homo sapiens) (UniProt Q16665); experiment: Induction of HIF1alpha protein in human T47D cells under normoxic condition at 100 uM after 4 hrs by Western blot analysis; format: cell-based
In short: (§2)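 T47D cells (10 million per 100 mm plate, 10% FBS DMEM/F12) are plated and left overnight. Test compound, with or without iron salt, ascorbate or Trolox, is added for 30 min at 37 °C. Cells then stand 4 h under normoxia (5% CO2:95% air) or hypoxia (5% CO2:1% O2:94% N2). Nuclear extracts are probed for HIF-1α and HIF-1β by Western blot.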

[6] = biological target: Aryl hydrocarbon receptor nuclear translocator (Homo sapiens) (UniProt P27540); experiment: Induction of HIF1beta protein in human T47D cells under normoxic condition at 100 uM after 4 hrs by Western blot analysis; format: cell-based; in short: as §2
T47D [7] = experiment: Induction of HIF1 activation in human T47D cells under normoxic condition at 100 uM in presence of 300 uM iron(2); format: cell-based
In short: (§3)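 T47D cells transiently co-transfected by electroporation with pTK-HRE3-luc (50 μg mL−1) and pRL-TK (5 μg mL−1). Read-out is dual luciferase, with firefly normalized to Renilla. Incubation runs 16 h under normoxia. Iron salt or ascorbate is added with test compound (100 μM). Data come from one representative experiment in quadruplicate, mean ± SD, p <0.05 versus control.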

T47D [8] = experiment: Induction of HIF1 activation in human T47D cells under normoxic condition at 100 uM in presence of 100 uM iron(2); format: cell-based; in short: as §3
T47D [9] = experiment: Induction of VEGF mRNA expression in human T47D cells under normoxic condition at 100 uM after 16 hrs by RT-PCR; format: functional, cell-based
In short: (§4)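 T47D cells, pretreated 30 min, then 16 h under normoxia or hypoxia (1% O2). Total RNA extracted immediately after treatment, checked by absorbance and agarose gel. Target mRNA measured by quantitative real-time RT-PCR, normalized to 18S rRNA, relative expression by ΔΔCT method. Mean ± SD from one representative experiment in triplicate.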

T47D [10] = experiment: Induction of GLUT1 mRNA expression in human T47D cells under normoxic condition at 100 uM after 16 hrs by RT-PCR; format: functional, cell-based; in short: as §4
T47D [11] = experiment: Induction of CDKN1A mRNA expression in human T47D cells under normoxic condition at 100 uM after 16 hrs by RT-PCR; format: functional, cell-based; in short: as §4
T47D [12] = experiment: Inhibition of hypoxia-induced VEGF mRNA expression in human T47D cells at 100 uM after 16 hrs by RT-PCR; format: functional, cell-based; in short: as §4
T47D [13] = experiment: Inhibition of hypoxia-induced GLUT1 mRNA expression in human T47D cells at 100 uM after 16 hrs by RT-PCR; format: functional, cell-based; in short: as §4
[14] = biological target: Hypoxia-inducible factor 1-alpha (Homo sapiens) (UniProt Q16665); experiment: Inhibition of hypoxia-induced increase in HIF1alpha protein in human T47D cells at 100 uM after 4 hrs by Western blot analysis; format: cell-based; in short: as §2
T47D [15] = experiment: Increase in HIF1alpha mRNA expression in human T47D cells under normoxic condition at 100 uM after 16 hrs by RT-PCR; format: functional, cell-based; in short: as §4
T47D [16] = experiment: Decrease in hypoxia-induced HIF1alpha mRNA expression in human T47D cells at 100 uM after 16 hrs by RT-PCR; format: functional, cell-based; in short: as §4
[17] = biological target: Hypoxia-inducible factor 1-alpha (Homo sapiens) (UniProt Q16665); experiment: Induction of HIF1alpha protein in human T47D cells under normoxic condition at 100 uM after 4 hrs by Western blot analysis in presence of 300 uM iron(2); format: cell-based; in short: as §2
[18] = biological target: Hypoxia-inducible factor 1-alpha (Homo sapiens) (UniProt Q16665); experiment: Induction of HIF1alpha protein in human T47D cells under normoxic condition at 100 uM after 4 hrs by Western blot analysis in presence of 100 uM iron(2); format: cell-based; in short: as §2
[19] = biological target: Aryl hydrocarbon receptor nuclear translocator (Homo sapiens) (UniProt P27540); experiment: Induction of HIF1beta protein in human T47D cells under normoxic condition at 100 uM after 4 hrs by Western blot analysis in presence of 300 uM iron(2); format: cell-based; in short: as §2
T47D [20] = experiment: Induction of HIF1 activation in human T47D cells under normoxic condition at 100 uM in presence of 50 uM iron(3); format: cell-based; in short: as §3
[21] = biological target: Hypoxia-inducible factor 1-alpha (Homo sapiens) (UniProt Q16665); experiment: Induction of HIF1alpha protein in human T47D cells under normoxic condition at 100 uM after 4 hrs by Western blot analysis in presence of 150 uM iron(3); format: cell-based; in short: as §2
T47D [22] = experiment: Induction of HIF1 activation in human T47D cells under normoxic condition at 100 uM in presence of 150 uM iron(3); format: cell-based; in short: as §3
[23] = biological target: Aryl hydrocarbon receptor nuclear translocator (Homo sapiens) (UniProt P27540); experiment: Induction of HIF1beta protein in human T47D cells under normoxic condition at 100 uM after 4 hrs by Western blot analysis in presence of 150 uM iron(3); format: cell-based; in short: as §2
T47D [24] = experiment: Induction of HIF1 activation in human T47D cells under normoxic condition at 100 uM by luciferase reporter gene assay in presence of ascorbate; format: cell-based; in short: as §3
[25] = biological target: Hypoxia-inducible factor 1-alpha (Homo sapiens) (UniProt Q16665); experiment: Induction of HIF1alpha protein in human T47D cells under normoxic condition at 100 uM after 4 hrs by Western blot analysis in presence of ascorbate; format: cell-based; in short: as §2
[26] = biological target: Aryl hydrocarbon receptor nuclear translocator (Homo sapiens) (UniProt P27540); experiment: Induction of HIF1beta protein in human T47D cells under normoxic condition at 100 uM after 4 hrs by Western blot analysis in presence of ascorbate; format: cell-based; in short: as §2
[27] = biological target: Hypoxia-inducible factor 1-alpha (Homo sapiens) (UniProt Q16665); experiment: Induction of HIF1alpha protein in human T47D cells under normoxic condition at 100 uM after 4 hrs by Western blot analysis in presence of trolox; format: cell-based; in short: as §2

Chain of Aryl hydrocarbon receptor nuclear translocator (Homo sapiens) (P27540 whole entry): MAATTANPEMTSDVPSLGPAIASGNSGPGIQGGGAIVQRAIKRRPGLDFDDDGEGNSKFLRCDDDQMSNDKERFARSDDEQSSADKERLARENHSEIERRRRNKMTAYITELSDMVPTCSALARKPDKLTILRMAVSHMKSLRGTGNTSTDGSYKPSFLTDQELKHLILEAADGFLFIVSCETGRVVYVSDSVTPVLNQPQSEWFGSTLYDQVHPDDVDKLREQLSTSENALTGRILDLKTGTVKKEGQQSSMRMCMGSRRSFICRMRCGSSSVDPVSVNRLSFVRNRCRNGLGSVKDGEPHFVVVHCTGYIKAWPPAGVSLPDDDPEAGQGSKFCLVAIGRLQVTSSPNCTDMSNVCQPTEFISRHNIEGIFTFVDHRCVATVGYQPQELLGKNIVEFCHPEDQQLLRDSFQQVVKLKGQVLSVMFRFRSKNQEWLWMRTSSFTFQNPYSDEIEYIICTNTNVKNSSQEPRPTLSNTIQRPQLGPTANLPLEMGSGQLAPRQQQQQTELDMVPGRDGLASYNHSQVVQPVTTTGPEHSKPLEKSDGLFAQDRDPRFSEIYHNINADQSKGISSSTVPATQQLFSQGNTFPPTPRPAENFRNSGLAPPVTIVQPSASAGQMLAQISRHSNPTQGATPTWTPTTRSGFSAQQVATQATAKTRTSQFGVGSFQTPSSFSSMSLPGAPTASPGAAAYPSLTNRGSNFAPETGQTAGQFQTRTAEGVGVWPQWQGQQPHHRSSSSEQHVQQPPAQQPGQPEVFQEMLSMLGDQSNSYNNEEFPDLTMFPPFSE
Chain of Hypoxia-inducible factor 1-alpha (Homo sapiens) (Q16665 whole entry, looked up): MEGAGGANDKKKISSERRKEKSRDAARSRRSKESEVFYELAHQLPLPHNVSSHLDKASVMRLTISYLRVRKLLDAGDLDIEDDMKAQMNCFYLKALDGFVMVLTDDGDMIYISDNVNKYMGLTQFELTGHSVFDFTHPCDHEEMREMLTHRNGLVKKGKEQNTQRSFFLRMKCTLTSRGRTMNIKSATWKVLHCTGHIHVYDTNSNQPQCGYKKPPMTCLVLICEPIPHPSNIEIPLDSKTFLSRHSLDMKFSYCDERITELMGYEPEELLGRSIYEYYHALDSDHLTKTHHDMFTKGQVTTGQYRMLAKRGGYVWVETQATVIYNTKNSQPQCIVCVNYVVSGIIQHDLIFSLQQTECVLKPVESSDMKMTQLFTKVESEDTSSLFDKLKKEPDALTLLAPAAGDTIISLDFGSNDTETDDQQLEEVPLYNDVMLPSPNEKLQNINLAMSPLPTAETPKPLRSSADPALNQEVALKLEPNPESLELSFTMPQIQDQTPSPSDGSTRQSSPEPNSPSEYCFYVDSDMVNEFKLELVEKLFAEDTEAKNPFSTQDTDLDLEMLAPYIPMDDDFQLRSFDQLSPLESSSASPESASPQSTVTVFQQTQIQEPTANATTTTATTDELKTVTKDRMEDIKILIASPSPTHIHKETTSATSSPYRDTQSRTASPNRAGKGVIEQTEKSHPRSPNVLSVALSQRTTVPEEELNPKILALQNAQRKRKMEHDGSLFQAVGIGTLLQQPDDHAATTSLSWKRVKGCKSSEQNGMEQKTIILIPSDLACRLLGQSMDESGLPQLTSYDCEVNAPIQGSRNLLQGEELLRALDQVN

Structure (SMILES): O=C(O[C@@H]1Cc2c(O)cc(O)cc2O[C@@H]1c1cc(O)c(O)c(O)c1)c1cc(O)c(O)c(O)c1 [EPIGALOCATECHIN GALLATE]
- fold change (FC) (T47D [1]): 3.6
- Activity [2]: inactive
- Stability [3]: Unstable
- Stability [4]: Unstable

Structure (SMILES): Cc1c(C)c2c(c(C)c1O)CCC(C)(C(=O)O)O2 (configuration not stated)
- Activity [5]: inactive
- Activity [6]: inactive

Structure (SMILES): CC(=O)N(O)CCCCCNC(=O)CCC(=O)N(O)CCCCCNC(=O)CCC(=O)N(O)CCCCCN
- Activity (T47D [7]): inactive
- Activity (T47D [8]): inactive

Structure (SMILES): O=C(O[C@@H]1Cc2c(O)cc(O)cc2O[C@@H]1c1ccc(O)c(O)c1)c1cc(O)c(O)c(O)c1
- fold change (FC) (T47D [1]): 16.8
- inhibition [2]: 79%
- Activity (T47D [9]): Active
- Activity (T47D [10]): Active
- Activity (T47D [11]): Active
- Activity (T47D [12]): inactive
- Activity (T47D [13]): inactive
- Activity [5]: Active
- Activity [6]: inactive
- Activity [14]: Active
- Activity (T47D [15]): inactive
- Activity (T47D [16]): inactive
- Activity (T47D [7]): inactive
- Activity [17]: inactive
- Activity [18]: inactive
- Activity [19]: Active
- Activity (T47D [20]): inactive
- Activity [21]: inactive
- Activity (T47D [22]): inactive
- Activity [23]: Active
- Activity (T47D [24]): inactive
- Activity [25]: inactive
- Activity [26]: Active
- Activity [27]: Active
